According to ChEMBL document CHEMBL1126145, “Phenyl-substituted analogues of oxotremorine as muscarinic antagonists” (J Med Chem, 1992):

What was measured:
[1] = target: Muscarinic acetylcholine receptor; assay: Determination of dissociation constant from antimuscarinic activity on isolated guinea pig ileum.; format: tissue-based, Cavia porcellus
Mus musculus = species: Mus musculus; assay: Antimuscarinic activity on the intact mice.(Dose required to double the dose of oxotremorine inducing a predetermined tremor intensity.); format: functional
Procedure, shortened: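 Male Swiss-Webster mice (24-32 g). Antagonist given i.p. at 200 µmol/kg to groups of ≥6 mice; 6 untreated controls. 20 min later, the i.v. oxotremorine ED50 was estimated by the up-and-down method, with intermittent spontaneous (grade 2) tremor as endpoint. Active compounds were tested at two further doses. The dose doubling the oxotremorine ED50 was found by linear regression of ED50 vs antagonist dose (including zero).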

[2] = target: Muscarinic acetylcholine receptor; assay: Inhibition of [3H]N-methylscopolamine binding to muscarinic acetylcholine receptor of rat cerebral cortex.; format: tissue-based
Procedure, shortened: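 Male Sprague-Dawley rat (200-300 g) cortex homogenized in 50 mM Na-K phosphate pH 7.4, spun 30000g, resuspended at 10 mg wet tissue/mL. Incubated with (-)-[3H]NMS 0.3 nM plus competitor for 30 min at 30 °C; filtration assay. IC50 from one-site nonlinear fit, converted to Ki by Cheng-Prusoff. Three experiments, each in triplicate.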

Row | Compound | Kd [1] [µM] | Ki [2] [µM] | Tremorolytic dose (Mus musculus) [µM/kg]
1 | CN1[C@@H]2CC[C@H]1C[C@@H](OC(=O)C(CO)c1ccccc1)C2 (stereo partly specified) [ATROPINE] | – | – | 0.9
2 | CC(C#CCN1CCCC1)N1CCCC1=O (stereo unspecified) | 0.091 | – | 0.5
3 | CN(CC#CCN1CCCC1)C(=O)Cc1ccccc1 | 20.5 | 5.2 | >200
4 | CC1CCC(=O)N1CC#CCN1CCCC1 (stereo unspecified) | – | – | 0.4
5 | CC(C#CCN1CCCC1)N1C(=O)CCC1=O (stereo unspecified) | – | – | 1.2
6 | CC(=O)N(CC#CCN1CCCC1)Cc1ccccc1 | 5.89 | 1.29 | 154
7 | CC(=O)N(C)C(C)C#CCN1CCCC1 (stereo unspecified) | – | – | 0.6

Second part, led by results:

Row | Kd [1] [µM] | Ki [2] [µM] | Compound | Tremorolytic dose (Mus musculus) [µM/kg]
8 | 0.5 | 0.23 | CN(C(=O)C(F)(F)F)C(C#CCN1CCCC1)c1ccccc1 (stereo unspecified) | 26.5
9 | 0.2 | 0.11 | O=C1CCCN1C(C#CCN1CCCC1)c1ccccc1 (stereo unspecified) | 8.93
10 | 0.85 | 0.54 | O=C1CCC(c2ccccc2)N1CC#CCN1CCCC1 (stereo unspecified) | 55.6
11 | 8.1 | 2.4 | O=C1CCCN1CC#CCN1CCC(c2ccccc2)C1 (stereo unspecified) | 122
12 | 15.22 | 5.77 | O=C1CC(c2ccccc2)CN1CC#CCN1CCCC1 (stereo unspecified) | >200
13 | 0.62 | 0.31 | CC(=O)N(C)C(C#CCN1CCCC1)c1ccccc1 (stereo unspecified) | 17.4
14 | 0.1 | 0.12 | O=C1CCC(=O)N1C(C#CCN1CCCC1)c1ccccc1 (stereo unspecified) | 7.29
15 | 11.21 | 6.91 | O=C1C(c2ccccc2)CCN1CC#CCN1CCCC1 (stereo unspecified) | >200
